Broadly, the IC50 is the concentration that inhibits the measured activity by half. The low end stands for inhibition by little substance, the high end for a need for much substance.

Experimental findings from ChEMBL document CHEMBL4480369, “Discovery of 3-hydroxy-3-pyrrolin-2-one-based mPGES-1 inhibitors using a multi-step virtual screening protocol” (Medchemcomm, 2018) are described below.

SMILES strings stand for the structures.

Assay [1] deals with T1, Prostaglandin E synthase (Homo sapiens) (UniProt O14684).
T1 sequence (whole entry): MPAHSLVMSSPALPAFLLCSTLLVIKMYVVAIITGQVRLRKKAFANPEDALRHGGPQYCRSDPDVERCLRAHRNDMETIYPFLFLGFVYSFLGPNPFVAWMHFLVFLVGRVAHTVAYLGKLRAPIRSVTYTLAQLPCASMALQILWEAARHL
Briefly: Inhibition of mPGES1 in IL1beta-stimulated human A549 cell microsomes assessed as residual activity at 10 uM using PGH2 as substrate preincubated for 15 mins followed by substrate addition and measured after 1 min by RP-HPLC analysis relative to control. The essentials:
(§1)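 mPGES-1 source was microsomes from A549 cells treated 48 h with IL-1β (1 ng ml–1), obtained by sonication and differential centrifugation (10 000×g, then 174 000×g, 4 °C). Microsomes diluted in 0.1 M potassium phosphate pH 7.4 with 2.5 mM glutathione. Compound or DMSO vehicle added for 15 min at 4 °C; 20 μM PGH2 then reacted 1 min at 4 °C. Stopped with FeCl2/citric acid containing 11β-PGE2; PGE2 measured by SPE and RP-HPLC.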

The next assay addresses T2, Prostaglandin E synthase (Homo sapiens, UniProt O14684).
T2 sequence (O14684 whole entry): T1 sequence (whole entry)
Briefly: Inhibition of mPGES1 in IL1beta-stimulated human A549 cell microsomes using PGH2 as substrate preincubated for 15 mins followed by substrate addition and measured after 1 min by RP-HPLC analysis. The essentials: as §1

For assay [2], the target named is T3, Polyunsaturated fatty acid 5-lipoxygenase (Homo sapiens) (UniProt P09917).
T3 sequence (whole entry): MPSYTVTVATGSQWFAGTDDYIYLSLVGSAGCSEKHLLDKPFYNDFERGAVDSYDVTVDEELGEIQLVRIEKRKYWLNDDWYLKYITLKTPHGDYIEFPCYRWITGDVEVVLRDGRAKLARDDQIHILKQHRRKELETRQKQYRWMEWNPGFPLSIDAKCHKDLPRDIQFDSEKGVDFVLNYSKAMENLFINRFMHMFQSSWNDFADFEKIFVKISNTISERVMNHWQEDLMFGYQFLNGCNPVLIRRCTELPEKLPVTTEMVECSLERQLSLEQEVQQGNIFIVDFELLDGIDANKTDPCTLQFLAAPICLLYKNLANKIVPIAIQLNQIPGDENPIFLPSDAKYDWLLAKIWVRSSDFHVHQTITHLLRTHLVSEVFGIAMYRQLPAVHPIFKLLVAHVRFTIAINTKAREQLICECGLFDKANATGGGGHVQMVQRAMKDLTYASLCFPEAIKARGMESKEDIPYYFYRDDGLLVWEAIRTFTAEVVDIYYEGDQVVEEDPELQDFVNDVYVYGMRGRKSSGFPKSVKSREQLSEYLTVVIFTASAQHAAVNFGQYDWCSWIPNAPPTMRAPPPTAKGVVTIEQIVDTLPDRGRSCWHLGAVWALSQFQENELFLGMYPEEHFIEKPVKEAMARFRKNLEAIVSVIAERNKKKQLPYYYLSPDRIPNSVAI
Briefly: Inhibition of 5-LO in human neutrophils assessed as residual activity at 10 uM using arachidonic acid as substrate preincubated for 10 mins followed by substrate addition and measured after 10 mins by RP-HPLC analysis. The essentials: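 Freshly isolated human peripheral-blood neutrophils at 5 × 10^6 cells per ml in PBS pH 7.4 with 1 mM CaCl2 and 1 mg mL–1 glucose. Cells pre-treated 10 min with compound in DMSO (final 0.1%). Stimulated with 2.5 μM Ca2+ ionophore A23187 plus 20 μM arachidonic acid for 10 min at 37 °C, then stopped on ice with methanol. After C18 solid-phase extraction, LTB4 all-trans isomers and 5-H(P)ETE quantified by RP-HPLC against PGB1 internal standard.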

As for `CCOc1ccc(C2C(C(=O)c3cc4ccccc4o3)=C(O)C(=O)N2c2nnc(SCc3ccc(Cl)cc3)s2)cc1OC` (configuration not stated), the results for the Activity in assay [1] and in assay [2] were 30.5% and 92.5%, respectively. On Prostaglandin E synthase, this compound registered an IC50 of 3700 nM.

`Cc1sc2ncn(CC(=O)Nc3ccc(Oc4ccccc4)cc3)c(=O)c2c1-c1ccccc1`: the Activity in assay [1] was found to be 82.6%.

For the compound `CC(=O)N[C@H]1[C@H](Oc2ccc(Nc3nc(-c4ccc(Cl)cc4)nc4ccccc34)cc2)O[C@H](CO)[C@@H](O)[C@H]1O`, the Activity in assay [1] worked out at 80.1%.

For the compound `CCOC(=O)C1CCCN(c2nc3c(C)cccn3c(=O)c2/C=C(\C#N)C(=O)NCc2ccccc2)C1` (configuration not stated), the Activity in assay [1] worked out at 86.8%.

`O=C(C1=C(O)C(=O)N(c2ncc(S(=O)(=O)c3ccc([N+](=O)[O-])cc3)s2)C1c1cccc(Cl)c1)c1ccc(Cl)cc1` (configuration not stated): the Activity in assay [1] is 25%; in assay [2], 56.6%. The compound also registered a half-inhibitory concentration (IC50) against Prostaglandin E synthase of 1900 nM.

Turning to `COc1ccc(C(=O)N/C(=C\c2ccc(-c3cccc(C(F)(F)F)c3)o2)C(=O)NC(C)(C)C)cc1`, the Activity in assay [1] turned out to be 88.6%.

Consider `COc1ccc(C(=O)N/C(=C\c2ccc(-c3ccccc3Cl)o2)C(=O)NCCCO)cc1`, for which, in assay [1], the Activity came to 72.1%.

As to `CCOc1ccc(N2CC(c3nc4ccccc4n3CCOc3ccc(Cl)cc3)CC2=O)cc1` (configuration not stated), the Activity in assay [1] was found to be 65.3%.
